In article PMC5680101 (The journal of physical chemistry. B, 2017):
Like-named read-outs stand apart in the source and are kept apart here.

Tests used:
Assay type in all cases: binding, E. coli
OmpG = OmpG (Escherichia coli, UniProt P76045, D245C); assay: biochemical; conditions: for q (slope factor or transition steepness): calculated at the midpoint of the dissociation phase; for ΔRh: decrease in hydrodynamic radius as a result of detergent desolvation; for p (Hill coefficient): four-parameter Hill fit; for rmax: maximum anisotropy at detergent concentrations above the CMC; for rmax / rmin: pH 7.4; for Rh max: maximum hydrodynamic radius of the proteomicelle; for rmin: minimum anisotropy, extrapolated for the lowest detergent concentration; for Dr fast: rotational diffusion coefficient under desolvation conditions; for Dr slow: rotational diffusion coefficient under solvation conditions; for ΔG: ΔG = RT ln Kd
Chain of OmpG (P76045 22-301 D245C): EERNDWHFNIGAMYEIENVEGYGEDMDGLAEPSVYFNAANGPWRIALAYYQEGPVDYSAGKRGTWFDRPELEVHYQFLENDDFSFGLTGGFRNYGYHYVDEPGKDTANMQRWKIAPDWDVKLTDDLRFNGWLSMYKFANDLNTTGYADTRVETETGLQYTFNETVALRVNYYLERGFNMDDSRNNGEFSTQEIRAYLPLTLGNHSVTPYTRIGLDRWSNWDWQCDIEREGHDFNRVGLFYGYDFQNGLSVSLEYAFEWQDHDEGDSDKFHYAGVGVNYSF

FhuA ΔC/Δ5L = FhuA ΔC/Δ5L (Escherichia coli, UniProt P06971, DEL561-566/INS560[…], form not given); conditions: for q (slope factor or transition steepness): calculated at the midpoint of the dissociation phase; for ΔRh: decrease in hydrodynamic radius as a result of detergent desolvation; for p (Hill coefficient): four-parameter Hill fit; for p (Hill coefficient) / rmax / rmin / Kd: 200 mM NaCl, 50 mM HEPES; for p (Hill coefficient) / Kd: pH 7.4, 24°C; for rmax: maximum anisotropy at detergent concentrations above the CMC; for rmax / rmin: pH 7.4; for Rh max: maximum hydrodynamic radius of the proteomicelle; for rmin: minimum anisotropy, extrapolated for the lowest detergent concentration; for Kd: read-out: Kd (apparent dissociation constant), midpoint of dose-dependent dissociation phase; for Dr fast: rotational diffusion coefficient under desolvation conditions; for Dr slow: rotational diffusion coefficient under solvation conditions; for ΔG: ΔG = RT ln Kd
Chain of FhuA ΔC/Δ5L (P06971 194-747, stated change not applied): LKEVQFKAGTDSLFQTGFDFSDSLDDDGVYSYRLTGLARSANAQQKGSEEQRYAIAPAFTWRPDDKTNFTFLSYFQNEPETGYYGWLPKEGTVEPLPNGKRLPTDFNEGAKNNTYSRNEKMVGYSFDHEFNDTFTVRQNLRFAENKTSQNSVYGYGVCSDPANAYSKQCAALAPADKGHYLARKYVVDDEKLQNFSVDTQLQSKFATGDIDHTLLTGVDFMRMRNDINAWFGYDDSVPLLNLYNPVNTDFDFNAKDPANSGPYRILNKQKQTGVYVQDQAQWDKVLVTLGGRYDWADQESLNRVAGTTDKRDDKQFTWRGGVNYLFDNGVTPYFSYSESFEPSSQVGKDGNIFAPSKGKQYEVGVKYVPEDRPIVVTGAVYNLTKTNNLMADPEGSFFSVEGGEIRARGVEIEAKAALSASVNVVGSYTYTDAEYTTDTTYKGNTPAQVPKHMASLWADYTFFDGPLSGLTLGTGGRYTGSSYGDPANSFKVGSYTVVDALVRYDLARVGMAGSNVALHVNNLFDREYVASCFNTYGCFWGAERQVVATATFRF

FhuA ΔC/Δ5L_25N = FhuA ΔC/Δ5L_25N (Escherichia coli, UniProt P06971); conditions: for rmax: maximum anisotropy at detergent concentrations above the CMC; for rmax / rmin: pH 7.4; for rmin: minimum anisotropy, extrapolated for the lowest detergent concentration; for Dr fast: rotational diffusion coefficient under desolvation conditions; for Dr slow: rotational diffusion coefficient under solvation conditions
Chain of FhuA ΔC/Δ5L_25N (P06971 194-747, stated change not applied): as above

FhuA ΔC/Δ7L_30N = FhuA ΔC/Δ7L_30N (Escherichia coli, UniProt P06971); conditions: for rmax: maximum anisotropy at detergent concentrations above the CMC; for rmax / rmin: pH 7.4; for rmin: minimum anisotropy, extrapolated for the lowest detergent concentration; for Dr fast: rotational diffusion coefficient under desolvation conditions; for Dr slow: rotational diffusion coefficient under solvation conditions
Chain of FhuA ΔC/Δ7L_30N (P06971 194-747, stated change not applied): as above

acidic β-barrel proteins = assay: steady-state FP anisotropy, detergent desolvation, acidic β barrels; conditions: physiological pH
Summary of the method: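 Acidic β-barrels: FhuA ΔC/Δ5L, with a GS-rich single-Cys loop replacing turn T7, labeled with Texas Red C2 maleimide in 6 M Gdm-HCl. OmpG D224C labeled in 8 M urea at 1:20 protein:dye. Detergent-refolded protein diluted into wells of varying detergent spanning the CMC, 28 nM final protein. 15 min equilibration, kinetic steady-state anisotropy read, 24 h endpoints covered at 4°C.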

basic β-barrel proteins = assay: steady-state FP anisotropy, detergent desolvation, basic β barrels
Summary of the method: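 Basic FhuA variants, C-terminal His6, labeled with 200 μM Texas Red C2 maleimide overnight at room temperature in 6 M Gdm-HCl. Denatured protein refolded by 50-fold dilution into 200 mM NaCl, 50 mM HEPES, pH 7.4, 4°C, detergent above CMC. Then diluted into wells of varying detergent, 28 nM final protein. 15 min equilibration, kinetic anisotropy read, 24 h endpoints at 4°C.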

[1] = 200 mM NaCl, 50 mM HEPES, pH 7.4, 24°C
[2] = calculated at the midpoint of the dissociation phase
[3] = decrease in hydrodynamic radius as a result of detergent desolvation
[4] = four-parameter Hill fit, 200 mM NaCl, 50 mM HEPES, pH 7.4, 24°C
[5] = maximum hydrodynamic radius of the proteomicelle
[6] = read-out: Kd (apparent dissociation constant), midpoint of dose-dependent dissociation phase, 200 mM NaCl, 50 mM HEPES, pH 7.4, 24°C

Compound: CCCCCCCCCCO[C@@H]1O[C@H](CO)[C@@H](O[C@H]2O[C@H](CO)[C@@H](O)[C@H](O)[C@H]2O)[C@H](O)[C@H]1O [DM, n-decyl-β-D-maltoside]
- Kd (OmpG): 1800 ± 400 µM
- q (slope factor or transition steepness) (OmpG): 0.064 mM⁻¹
- ΔRh (OmpG): 0.95 ± 0.04 nm
- p (Hill coefficient) (OmpG; [1]): 4.1 ± 1.2
- rmax (OmpG; 200 mM NaCl, 50 mM HEPES): 0.327 ± 0.001
- Rh max (OmpG): 2.6 nm
- rmin (OmpG; 200 mM NaCl, 50 mM HEPES): 0.214 ± 0.005
- Dr fast (OmpG): 3.5 ± 0.2 10^7 s^−1
- Dr slow (OmpG): 0.89 ± 0.02 10^7 s^−1
- ΔG (OmpG): -3.7 ± 0.1 kcal/mol
- q (slope factor or transition steepness) (FhuA ΔC/Δ5L): 0.072 mM⁻¹
- ΔRh (FhuA ΔC/Δ5L): 1.6 ± 0.1 nm
- p (Hill coefficient) (FhuA ΔC/Δ5L): 3.5 ± 0.5
- rmax (FhuA ΔC/Δ5L): 0.360 ± 0.001
- Rh max (FhuA ΔC/Δ5L): 3.3 nm
- rmin (FhuA ΔC/Δ5L): 0.219 ± 0.005
- Kd (FhuA ΔC/Δ5L): 1700 ± 100 µM
- Dr fast (FhuA ΔC/Δ5L): 3.3 ± 0.2 10^7 s^−1
- Dr slow (FhuA ΔC/Δ5L): 0.44 ± 0.01 10^7 s^−1
- ΔG (FhuA ΔC/Δ5L): -3.8 ± 0.1 kcal/mol
- q (slope factor or transition steepness) (FhuA ΔC/Δ5L_25N; [2]): 1.30 mM⁻¹
- ΔRh (FhuA ΔC/Δ5L_25N; [3]): 1.5 ± 0.1 nm
- p (Hill coefficient) (FhuA ΔC/Δ5L_25N; [4]): 27 ± 3
- rmax (FhuA ΔC/Δ5L_25N; 200 mM NaCl, 50 mM HEPES): 0.343 ± 0.002
- Rh max (FhuA ΔC/Δ5L_25N; [5]): 3.0 nm
- rmin (FhuA ΔC/Δ5L_25N; 200 mM NaCl, 50 mM HEPES): 0.166 ± 0.003
- Kd (FhuA ΔC/Δ5L_25N; [6]): 900 ± 100 µM
- Dr fast (FhuA ΔC/Δ5L_25N): 5.6 ± 0.2 10^7 s^−1
- Dr slow (FhuA ΔC/Δ5L_25N): 0.66 ± 0.03 10^7 s^−1
- ΔG (FhuA ΔC/Δ5L_25N; ΔG = RT ln Kd): -4.1 ± 0.1 kcal/mol
- q (slope factor or transition steepness) (FhuA ΔC/Δ7L_30N; [2]): 1.07 mM⁻¹
- ΔRh (FhuA ΔC/Δ7L_30N; [3]): 1.0 ± 0.1 nm
- p (Hill coefficient) (FhuA ΔC/Δ7L_30N; [4]): 27 ± 6
- rmax (FhuA ΔC/Δ7L_30N; 200 mM NaCl, 50 mM HEPES): 0.312 ± 0.001
- Rh max (FhuA ΔC/Δ7L_30N; [5]): 2.4 nm
- rmin (FhuA ΔC/Δ7L_30N; 200 mM NaCl, 50 mM HEPES): 0.168 ± 0.007
- Kd (FhuA ΔC/Δ7L_30N; [6]): 900 ± 100 µM
- Dr fast (FhuA ΔC/Δ7L_30N): 1.0 ± 0.1 10^7 s^−1
- Dr slow (FhuA ΔC/Δ7L_30N): 5.5 ± 0.4 10^7 s^−1
- ΔG (FhuA ΔC/Δ7L_30N; ΔG = RT ln Kd): -4.1 ± 0.1 kcal/mol
- Kd (acidic β-barrel proteins): ~1800 µM
- Hill cooperativity p (basic β-barrel proteins; basic FhuA proteins, pH 7.4): ~ 27
- Kd (basic β-barrel proteins; physiological pH): ~900 µM

Compound: CCCCCCCCCCCCOS(=O)(=O)[O-].[Na+] [SDS]
- minimum anisotropy value, r0 (FhuA ΔC/Δ5L; in 40 mM SDS): ~ 0.16

Compound: CCCCCCCCO[C@@H]1O[C@H](CO)[C@@H](O)[C@H](O)[C@H]1O [OG, n-octyl-β-D-glucoside]
- q (slope factor or transition steepness) (OmpG): 0.017 mM⁻¹
- ΔRh (OmpG): 1.0 ± 0.1 nm
- p (Hill coefficient) (OmpG; [1]): 4.9 ± 0.5
- rmax (OmpG; 200 mM NaCl, 50 mM HEPES): 0.306 ± 0.001
- Rh max (OmpG): 2.4 nm
- rmin (OmpG; 200 mM NaCl, 50 mM HEPES): 0.153 ± 0.002
- Kd (OmpG; [6]): 11000 ± 1000 µM
- Dr fast (OmpG): 6.4 ± 0.1 10^7 s^−1
- Dr slow (OmpG): 1.2 ± 0.1 10^7 s^−1
- ΔG (OmpG): -2.7 ± 0.1 kcal/mol
- anisotropy signal (FhuA ΔC/Δ5L; acidic FhuA proteins refolded in detergent): ~ 0.3
- q (slope factor or transition steepness) (FhuA ΔC/Δ5L): 0.013 mM⁻¹
- ΔRh (FhuA ΔC/Δ5L): 0.80 ± 0.02 nm
- p (Hill coefficient) (FhuA ΔC/Δ5L): 5.3 ± 0.9
- rmax (FhuA ΔC/Δ5L): 0.291 ± 0.002
- Rh max (FhuA ΔC/Δ5L): 2.2 nm
- rmin (FhuA ΔC/Δ5L): 0.162 ± 0.002
- Kd (FhuA ΔC/Δ5L): 13000 ± 1000 µM
- Dr fast (FhuA ΔC/Δ5L): 5.8 ± 0.1 10^7 s^−1
- Dr slow (FhuA ΔC/Δ5L): 1.5 ± 0.1 10^7 s^−1
- ΔG (FhuA ΔC/Δ5L): -2.5 ± 0.1 kcal/mol
- rmax (FhuA ΔC/Δ5L_25N; 200 mM NaCl, 50 mM HEPES): ~0.17
- rmin (FhuA ΔC/Δ5L_25N; 200 mM NaCl, 50 mM HEPES): ~0.15
- Dr fast (FhuA ΔC/Δ5L_25N): ~6.6 10^7 s^−1
- Dr slow (FhuA ΔC/Δ5L_25N): ~5.2 10^7 s^−1
- rmax (FhuA ΔC/Δ7L_30N; 200 mM NaCl, 50 mM HEPES): ~0.17
- rmin (FhuA ΔC/Δ7L_30N; 200 mM NaCl, 50 mM HEPES): ~0.15
- Dr fast (FhuA ΔC/Δ7L_30N): ~6.6 10^7 s^−1
- Dr slow (FhuA ΔC/Δ7L_30N): ~5.2 10^7 s^−1
